Results on 21 compounds are retold here after PubChem BioAssay AID1217 (Sanford-Burnham Center for Chemical Genomics, 2008).

The campaign covered roughly 190,000 compounds. About 1,300 (0.68%) were called active. This is one part of a sample in which actives are shown more often than they occur.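 Rule for the calls: active = primary screen inhibition at 20 µM above a set limit (cut at about 50% in these data); inactive = the rest.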

This assay relates to diaphorase (Clostridium kluyveri). The assay can be described thus: diaphorase inhibitors and chemical oxidizers, primary screen, counter-screen for diaphorase-coupled primary assays, biochemical, uHTS, resorufin fluorescence (AID 1217).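 Note: plate controls were DMSO with full reaction for no effect and wells lacking NADH for full effect.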 The following applies: diaphorase resazurin-to-resorufin fluorescence, NADH, 16 min; at 20 µM; hits give high values; bacterial (C. kluyveri) enzyme, not human. A digest of the protocol: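 System: Bacterial diaphorase enzyme (C. kluyveri) | Incubation: 16-min room-temperature incubation before reading | Benchmarks: No-NADH positive control and DMSO neutral control | Measured by: Resorufin fluorescence 544/590 nm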
A general note: Counterscreens check selectivity or assay interference.
The term inhibition denotes the relative decrease from the control value, in per cent. With `Cc1ccc(C)c(-n2cc(CN3CCN(C(=O)c4ncn[nH]4)CC3)c(-c3ccccc3)n2)c1`, the inhibition was 13.7% (inactive).

In the case of `C/C(=C\c1ccco1)C1Nc2cccc3cccc(c23)N1`, the inhibition is 69.5% (active).

Regarding `Cc1ccccc1N/N=C/c1ccc(N2CCOCC2)cc1`, the inhibition is 13.9% (inactive).

`CCc1ccc(C2C(C#N)=C(N)Oc3n[nH]c(CC(=O)OC)c32)cc1` (stereo unspecified): the inhibition was 4% (inactive).

For `O=C(N/N=C/c1ccc(O)c(O)c1)C1c2ccccc2Oc2ccccc21`, the inhibition is 37.6% (inactive).

For the compound `C=CCOc1cccc(CNn2cn[nH]c2=S)c1`, the inhibition is 14% (inactive).

Turning to `COc1cccc(-n2c(=S)[nH]c3c(oc4ccccc43)c2=O)c1`, the inhibition is 71.4% (active).

With `CC(=O)c1ccc(N2CCN(CC(=O)Nc3ccccc3N3CCOCC3)CC2)cc1`, the inhibition was 4% (inactive).

Turning to `Cc1ccc2[nH]c(=O)c(-c3nc4c(C)cccn4c3NCc3ccco3)cc2c1`, the inhibition was 51.5% (active).

Consider `COc1ccc(/C=C(\NC(=O)c2ccc(OC)c(OC)c2)C(=O)NCCc2c[nH]c3ccccc23)cc1`, for which the inhibition was 13.6% (inactive).

Take `Cc1ccc(/C=N\n2c(-c3ccccc3)n[nH]c2=S)s1`: the inhibition was 19.9% (inactive).

Regarding `Cc1ccc(NC(=O)c2sccc2C)cc1[N+](=O)[O-]`, the inhibition is 12.8% (inactive).

On to `N#C/C=C(/c1ccc(F)cc1)N1CCOCC1`, for which the inhibition is 20.9% (inactive).

As for `N#C/C(=C\C1=C(N2CCOCC2)C(=C\c2ccccc2)/CC1)C(=O)Nc1ccccc1F`, the inhibition is 28.4% (inactive).

Regarding `CN(C)c1ccc(/C=N/Nc2cc(N3CCOCC3)nc(N3CCOCC3)n2)cc1`, the inhibition was 58% (active).

As for `CCOc1ccccc1Nc1ccc(C(=O)O)cc1[N+](=O)[O-]`, the inhibition was 9.2% (inactive).

For the compound `O=C(NCc1ccccn1)c1cc(-c2ccccc2Cl)on1`, the inhibition is 4.9% (inactive).

`Cc1nc(-c2ccccc2)sc1C(=O)/C=C/c1ccccc1`: the inhibition was 13.8% (inactive).

`COc1cccc(CN(C)CC(=O)Nc2ccccc2C(=O)Nc2ccccc2)c1`: the inhibition was 26.6% (inactive).

Take `CC(=O)c1c(O)cc2n(c1=O)-c1ccc(Cl)cc1C2(C)C`: the inhibition is 18.3% (inactive).

Regarding `CC(C)CCN1CCN(Cc2cn[nH]c2C2CCCCC2)CC1CCO` (stereo unspecified), the inhibition is 8.8% (inactive).
